Test results reported in ChEMBL document CHEMBL4513216, “Probing the Open Global Health Chemical Diversity Library for Multistage-Active Starting Points for Next-Generation Antimalarials” (ACS Infect Dis, 2020).

Assay: Toxicity liver stage against HepG2, at 10uM
Type: cell-based
Design: test concentration 10 uM, cell line HepG2-A16-CD81EGFP
Conditions: human, HepG2-A16-CD81EGFP cells; read-out: INHIBITION
In short: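 Uninfected HepG2-A16-CD81EGFP cells, 3 × 10^3 per well, 1536-well, plated on prespotted compound at 10 μM final, parasite-free screening media added to match infected plates; puromycin 10 μM positive, DMSO 0.5% negative; run in parallel with 48 h PbLuc assay at 37 °C, 5% CO2; viability by CellTiter-Glo luminescence, normalized to controls.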

| Compound | cytotoxicity at 10 µM [%] |
| --- | --- |
| Cc1nc2c(Nc3cccc(C#N)c3)nc(N)nc2n1C | -1.87 |
| COCCOc1ccc(CNc2cnc3ccccc3n2)cn1 | 8.15 |
| Cc1ccc(CN2C[C@H]3CN(Cc4ccccc4Cl)CCN3C2=O)cc1 | -10.3 |
| CN1CCN(C(=O)c2cn(Cc3ccccc3)c3ncccc23)CC1 | -6.63 |
| COc1ccc2c(ccn2CCC(=O)Nc2n[nH]c(C(C)C)n2)c1 | 3.3 |
| O=S(=O)(NCCC(O)c1cccs1)c1ccccc1Cl (stereo not given) | 1.87 |
| CCOC(=O)Cc1csc(NC(=O)c2cc3n(n2)CCCO3)n1 | -11.9 |
| CC(C)(C)C(=O)NCCn1ccc(-c2ccccn2)n1 | 6.47 |
| CC(=O)N1CCN(C(=O)Nc2ccccc2)CC2(CC(=O)N(C)C2)C1 (stereo not given) | -8.93 |
| O=C1NCCC12CN(CC1CC1)CC21CCNCC1 (stereo not given) | -5.31 |
| Cc1ccc(S(=O)(=O)N2C[C@@H]3CCN[C@@H]3C2)cc1 | 2.94 |
| Cc1cccc(N2CC[C@@H]3[C@@H](CO[C@H]3CNC(=O)c3ccco3)C2)n1 | -1.67 |
| Cc1csc([C@@H]2C[C@@H]3CCN(C(=O)c4cnccn4)C[C@H]3O2)n1 | 2.08 |
| O=C(c1cnc2ccc(F)cc2c1NCc1ccccn1)N1CCCC1 | 3 |
| Cc1c(C(=O)O)cnn1-c1ccc(-c2nc(C(C)C)no2)cn1 | -3.42 |
| Cc1noc(C2CCCCN2C(=O)NC2CCCC2)n1 (stereo not given) | 2.4 |
| O=C1CC[C@H]2[C@H](CCN2C(=O)C2CCCO2)N1CCN1CCCC1 (stereo not given in full) | -4.66 |
| CCOC(=O)c1sc(NC(=O)C(C)(C)C)c(C#N)c1C | 9.04 |
| Cc1nn(CCCNC(=O)C2CCN(S(C)(=O)=O)CC2)cc1Br | -7.24 |
| CCN1C(=O)C(C)(C)c2cc(NC(=O)c3ccn(CC)n3)ccc21 | 9.65 |
| Cn1nc(C(=O)NCc2ccccn2)c2c1CCS(=O)(=O)C2 | 7.21 |
| Cc1cc(C)nc(N(C)CCn2ccnc2C)n1 | -5.42 |

| Compound | cytotoxicity at 10 µM [%] |
| --- | --- |
| CC1CCc2nn(CCNC(=O)Cc3cccs3)c(=O)cc2C1 (stereo not given) | 6.83 |
| CCn1cc(S(=O)(=O)N2CCCC3(CC=CNC3=O)C2)c(C)n1 (stereo not given) | -7.56 |
| OCC(CO)N1CCC(c2nccnc2Nc2cnccn2)CC1 | -10.5 |
| CC(=O)N1CCN([C@@H]2CN(C(=O)Cc3ccccc3C)C[C@H]2O)CC1 | -6.94 |
| CN(C)c1cc(C2CCCN(S(=O)(=O)c3cn(C)cn3)C2)ccn1 (stereo not given) | -14.4 |
| CC(C)(C)C(O)CN1CCN(Cc2cccc(C#N)c2)CC1 (stereo not given) | 3.7 |
| Cc1nnc(NCc2ccc(Br)cc2)o1 | 1.66 |
| Cc1nc2cc(F)cc(C(=O)N3CCN(CC(C)O)CC3)c2nc1C (stereo not given) | 4.5 |
| O=C(Nc1cccnc1)Nc1ccn(CC(F)F)n1 | -4.63 |
| OCCN1CCCCC1C1OCCO1 (stereo not given) | 6.66 |
| Cc1cccc(C(=O)N(C)CC(=O)N2CCCC2)c1C | -0.291 |
| CC(c1ccc(S(N)(=O)=O)cc1)N(C)C(=O)c1ccccc1I (stereo not given) | -0.629 |
| CC(C)(CNC(=O)Nc1cccc(-c2nccs2)c1)C(N)=O | -10 |
| COc1c(CNC2CCN(CC(=O)NC3CC3)CC2)c(C)nn1C | 7.76 |
| CC(Nc1cccc2c1OCCO2)C(=O)NC(N)=O (stereo not given) | 2.76 |
| c1cc(-c2noc(-c3cc(C4CC4)[nH]n3)n2)cc(N2CCCCC2)n1 | 3.05 |
| CCn1c(C)nnc1CN(C)C1CCN(Cc2sc(C)nc2C)C1 (stereo not given) | 6.47 |
| Cc1ccc(C(=O)NC2CCN(Cc3noc(C(C)(C)C)n3)CC2)s1 | 1.33 |
| Cc1cccc(OCC(O)CNCc2c(C)nn(C)c2N(C)C)c1 (stereo not given) | -2.45 |
| Cc1cccc(-c2nc(CN3CC(n4nc(C)cc4C)C3)no2)c1 | 1.37 |
| O=C(c1cccc(-n2cnnn2)c1)N1CCC2(CC1)OCCO2 | -126 |
| CC1CN(C(=O)Nc2cccc(CN3CCOC3=O)c2)CCO1 (stereo not given) | -7 |

| Compound | cytotoxicity at 10 µM [%] |
| --- | --- |
| COc1ccc(C2CCCN2S(=O)(=O)N(C)C)cc1 (stereo not given) | 5.08 |
| Cc1ncsc1CCN1CCC(N(C)Cc2ncc(C(C)C)o2)C1 (stereo not given) | -7.49 |
| Clc1ccc(NCc2nnc(C3CC3)o2)cc1Cl | -12.4 |
| Cc1cccc(C(=O)Nc2cccc3c2CCCC3)n1 | -2.35 |
| O=S1(=O)CCC(N2CCN(c3cc(C(F)(F)F)ccn3)CC2)C1 (stereo not given) | -3.97 |
| Cc1c(C(=O)NC2(C#N)CCCC2)nnn1-c1ccccc1Cl | -6.75 |
| CCN(CCCNC(=O)c1cc2cccc(F)c2o1)S(C)(=O)=O | 4.35 |
| CCCn1ccnc1SCCNS(=O)(=O)c1ccccc1 | -12.8 |
| O=S(=O)(CCCNCCn1cccn1)c1ccccc1 | 5.96 |
| OC(COc1ccccc1Br)COC1CCOCC1 (stereo not given) | -8 |
| Cc1cnn(CC(C)NCC(=O)NCCc2cccs2)c1 (stereo not given) | 6.41 |
| CC(C(=O)N(C)C)S(=O)(=O)c1cc2c(cc1Cl)OCCO2 (stereo not given) | 7.71 |
| Cc1nn(C)c(C)c1C1CCCN1c1ncnc2[nH]ccc12 (stereo not given) | 3.45 |
| CC(C)c1nsc(N2CCn3c(nnc3C(F)(F)F)C2)n1 | 5.83 |
| Cc1cc(CN2CCN(S(=O)(=O)c3c(C)c(Cl)cc(C)c3Cl)CC2)on1 | -8.87 |
| CC(CO)(NC(=O)Nc1nncs1)C1CCCCC1 (stereo not given) | 4.17 |
| CC(O)CNc1nc(-c2cccnc2)nc2c1CCC2 (stereo not given) | 9.8 |
| COCC1CN(C(=O)Nc2cc(Cl)cc(Cl)c2)CCO1 (stereo not given) | -4.44 |
| CCC(C)CN(C)C(=O)NCc1ccccc1-n1cccn1 (stereo not given) | 8.75 |
| CC(C)c1n[nH]c(C2CN(C(=O)CCCn3cccn3)CCO2)n1 (stereo not given) | -7.85 |
| O=C(NCC1CC1)C1CSCN1S(=O)(=O)c1cccc(F)c1 (stereo not given) | -14.3 |
| Cc1cc(C)n(CC2CN(Cc3cccc(C(N)=O)c3)CCO2)n1 (stereo not given) | -4.97 |

| Compound | cytotoxicity at 10 µM [%] |
| --- | --- |
| CN(CCc1cn[nH]c1)C(=O)C1CC(=O)N(Cc2ccccn2)C1 (stereo not given) | -6.47 |
| NC(=O)CN1CCC(C(=O)NCc2ccc3c(c2)OCCCO3)CC1 | -6.42 |
| COc1ccc2c(c1)OCC(Cc1cc(N3CCCC3)cnn1)C2 (stereo not given) | -18.1 |
| CCc1ccc(CN2CCCC(c3nn(C)c(=O)n3CC)C2)nc1 (stereo not given) | 1.93 |
| O=c1n(CC2COCCO2)nc(CC2CCNCC2)n1-c1ccccc1 (stereo not given) | -3.41 |
| CCn1c(-c2ccccc2)nn(CC(=O)NCCc2ccc(C)s2)c1=O | 7.69 |
| Cc1nn(CC(=O)NCCc2ccncc2)c(=O)n1Cc1ccccc1 | 18.5 |
| COCCOCC(=O)N1CCCC(c2ncc[nH]2)C1 (stereo not given) | -4.59 |
| COc1ccc(NC(=O)CCC2CCCN(S(=O)(=O)C3CC3)C2)c(C)c1 (stereo not given) | -3.41 |
| CSCCCN1CCc2nc(N(C)C)nc(N3CCC(O)CC3)c2C1 | -4.67 |
| Nc1nnc(CCCNc2ncnc3c2CCN(C(=O)C2CC2)C3)s1 | -3.94 |
| CCCNc1ncc(CN2CCOC(Cc3cccc(F)c3)C2)cn1 (stereo not given) | -8.65 |
| COc1cccc2c1OCC(C(=O)N1CCN(C3CCCC3)C(=O)C1)C2 (stereo not given) | -4.9 |
| Cc1cc(CC(=O)N2CCN(CC(C)C)[C@@H]3CS(=O)(=O)C[C@@H]32)ccc1F | -2.22 |
| Cc1cc(NCc2ccc(CO)cc2)n2nc(C)cc2n1 | -7.38 |
| Cn1ccnc1-c1ccc(NCC2COCCO2)nn1 (stereo not given) | 9.3 |
| COc1cccc2c1OCC(CNC(=O)COCC(F)(F)C(F)F)C2 (stereo not given) | -134 |
| CCOC(=O)N1CCN(CC(=O)Nc2nnc(CC)s2)CC1 | -8.94 |
| COc1ccccc1[C@@H]1CN(CC(=O)N2CCCCC2)C[C@H]1C(=O)O | -2.82 |
| CS(=O)(=O)N1CCC(c2nnc(Cn3ccnc3)n2C2CC2)CC1 | -1.24 |
| CCCN(CC)c1cc(C2CCNCC2)nc(C)n1 | -7.33 |
| CC(=O)N1CCc2c(nc(-c3ccccn3)nc2N(C)CC(O)CO)C1 (stereo not given) | -12.2 |

| Compound | cytotoxicity at 10 µM [%] |
| --- | --- |
| Cc1cc(N(C)Cc2cc(C)on2)n2nc(C)c(C)c2n1 | 19.2 |
| CCc1nc2n(n1)CC(NCc1cc(OC)c3c(c1)OCCO3)CC2 (stereo not given) | -4.93 |
| Cn1cnnc1C1CCCN(C(=O)NCCCn2cccn2)C1 (stereo not given) | -5.42 |
| CC(C(=O)NCCOc1ccc(F)cc1)n1cncn1 (stereo not given) | -1.46 |
| Cc1cc(CN2CCN(C(=O)NCc3cccs3)CC2)no1 | -11.6 |
| Cc1cnn(CC2CCCCN2C(=O)c2n[nH]c3ccccc23)c1 (stereo not given) | -8.25 |
| Cc1cnn(C2CCCN(C(=O)c3cn(-c4ccccc4)nc3C)C2)c1 (stereo not given) | -5.46 |
| Cc1nn(C)c(N(C)C)c1CNCc1ccnc(N2CCCC2)c1 | -11.4 |
| Cc1cnc(CN(C)C2CCN(Cc3nnc(C4CC4)o3)C2)o1 (stereo not given) | 5.25 |
| O=C(CCCOc1cccc(F)c1)N1CCCC(n2cccn2)C1 (stereo not given) | -16 |
| Cc1nc(C)n(CC2CCCCN2Cc2cscn2)n1 (stereo not given) | -5.26 |
| Cc1nc(C)n(CC2CCCN2Cc2cnc(C)s2)n1 (stereo not given) | 0.0757 |
| CN1N=C(C(=O)Nc2cc(F)ccc2OCC2CCCO2)CCC1=O (stereo not given) | -8 |
| CC(=O)Nc1nc(C(=O)NC(C)c2ccc(F)cc2)cs1 (stereo not given) | -0.168 |
| O=C(NCCN1CCCC1)c1nc2c(o1)CN(C(=O)c1cccnc1)C2 | -1.08 |
| CN(C)C(=O)COCc1cncc2c1CCN(Cc1ccccc1)C2 | -4.24 |
| Cn1cc(CN2CCC[C@]3(C(=O)O)CN(c4ncccn4)C[C@@H]3C2)cn1 | 4.89 |
| O=C(N[C@@H]1CN(C2CCCC2)C[C@@H]2CCCO[C@@H]21)c1cnccn1 | -1.58 |
| CCN1C(=O)CCC12CCC(NC(=O)c1cc(C)on1)CC2 (stereo not given) | -0.0663 |
| CN1CCc2c(sc3c2C(=O)NC(C=Cc2ccccc2)N3)C1 (stereo not given) | 6.33 |
| O=C(N1CCOCC1)N1C[C@@H]2CC[C@H]1CN(C1Cc3ccccc3C1)C2 | -4.55 |
| COCCOCC1(CNCc2ccc(F)cc2)C[C@@H](O)[C@@H](O)C1 (stereo not given in full) | -3.1 |
